# According to paper PMC5773961 (British Journal of Pharmacology, 2017):
# Where two headings read alike, the source gives them in different places.
# Tests used:
# α6β3γ2 GABAA receptors = α6β3γ2 GABAA receptors (Rattus norvegicus, UniProt P30191+P63079); format: cell-based; conditions: for modulation of GABA EC3–5 currents in screening of compounds 5–9, in words: 10 μM compound, comparable to compound 3
# Procedure, shortened: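 Oocytes (X. laevis, stage 5–6, defolliculated) received 2.5 ng of rat α6:β3:γ2 mRNA at 3:1:5, or γ2‐β3‐α6 triple plus β3‐α6 double concatemer cRNA at 1:1. Incubated ≥36 h at 18°C. TEVC at −60 mV, room temperature. Per-oocyte GABA EC3–5 co-applied with test compound(s) at various concentrations, 0.1% DMSO final. Hill fit for EC50. ≥3 oocytes from two batches.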
# α1β3γ2 GABAA receptors = α1β3γ2 GABAA receptors (Rattus norvegicus, UniProt P62813+P63079); format: cell-based; conditions: for % modulation of GABA EC3–5 currents: 10 μM compound, control (GABA) = EC3–5
# Procedure, shortened: (§1)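 Rat α and β3/γ2 subunit mRNA (2.5 ng total) injected into defolliculated stage 5–6 X. laevis oocytes. Ratio α:β3:γ2 was 1:1:5 for α1, α2, α3 and α5, and 3:1:5 for α4. Oocytes held ≥36 h at 18°C in NDE. TEVC was run at −60 mV at room temperature under 6 mL·min−1 NDE perfusion. Per-oocyte GABA EC3–5 co-applied with test compound in 0.1% DMSO final. ≥3 oocytes from two batches.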
# [1] = tested on: αxβ3γ2 (x = 1–5) GABAA receptors; format: cell-based, rat
# Procedure, shortened: as §1
# α5β3γ2 GABAA receptors = α5β3γ2 GABAA receptors (Rattus norvegicus, UniProt P19969+P63079); format: cell-based
# Procedure, shortened: as §1
# [2] = Solubility limit in the assay buffer; format: physicochemical; conditions: aqueous buffer
# [3] = tested on: αxβ3γ2 (x = 1–6) GABAA receptors; format: cell-based, rat
# α1β3 receptors = α1β3 receptors (Rattus norvegicus, UniProt P62813+P63079); test: Two-electrode voltage clamp, α1β3 versus α1β3γ2 receptors; format: cell-based; conditions: independence from γ2 subunit
# Procedure, shortened: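 Two-electrode voltage clamp of rat subunit mRNA-injected X. laevis oocytes, ≥36 h at 18°C in NDE (pH 7.5) before recording. Held at −60 mV at room temperature under continuous NDE flow. GABA titrated per oocyte to EC3–5 and co-applied with test compound, 0.1% DMSO final.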
# α6+/γ2− BZ site = α6+/γ2− BZ site (Rattus norvegicus, UniProt P18508+P30191); test: Saturation binding of [3H]Ro15-4513 to rat cerebellar membranes; conditions: presence of diazepam, rat cerebellum, n=3
# [4] = tested on: benzodiazepine (BZD) receptor; conditions: ref Czernik et al., 1982; cited from earlier work
# [5] = tested on: αxβ3γ2 (x = 1–5) GABAA receptors; conditions: non‐α6, αxβ3γ2 receptors; 10 μM; ref Varagic et al., 2013a; cited from earlier work
# [6] = α6β3γ2, 1 μM compound, control (GABA) = EC3–5
# Sequence of α1β3γ2 GABAA receptors (P62813 28-455): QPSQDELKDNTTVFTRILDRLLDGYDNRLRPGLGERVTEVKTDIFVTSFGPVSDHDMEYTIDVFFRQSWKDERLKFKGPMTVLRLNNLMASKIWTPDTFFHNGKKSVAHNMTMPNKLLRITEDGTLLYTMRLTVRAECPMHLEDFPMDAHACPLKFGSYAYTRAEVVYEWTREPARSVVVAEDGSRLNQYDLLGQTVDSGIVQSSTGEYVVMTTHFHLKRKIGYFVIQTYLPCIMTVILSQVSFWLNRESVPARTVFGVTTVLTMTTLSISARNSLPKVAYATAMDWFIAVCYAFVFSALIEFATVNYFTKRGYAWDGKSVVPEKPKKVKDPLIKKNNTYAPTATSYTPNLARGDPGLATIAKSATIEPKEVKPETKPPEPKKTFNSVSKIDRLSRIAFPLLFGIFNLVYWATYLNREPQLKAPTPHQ
# Sequence of α1β3γ2 GABAA receptors (P63079 26-473): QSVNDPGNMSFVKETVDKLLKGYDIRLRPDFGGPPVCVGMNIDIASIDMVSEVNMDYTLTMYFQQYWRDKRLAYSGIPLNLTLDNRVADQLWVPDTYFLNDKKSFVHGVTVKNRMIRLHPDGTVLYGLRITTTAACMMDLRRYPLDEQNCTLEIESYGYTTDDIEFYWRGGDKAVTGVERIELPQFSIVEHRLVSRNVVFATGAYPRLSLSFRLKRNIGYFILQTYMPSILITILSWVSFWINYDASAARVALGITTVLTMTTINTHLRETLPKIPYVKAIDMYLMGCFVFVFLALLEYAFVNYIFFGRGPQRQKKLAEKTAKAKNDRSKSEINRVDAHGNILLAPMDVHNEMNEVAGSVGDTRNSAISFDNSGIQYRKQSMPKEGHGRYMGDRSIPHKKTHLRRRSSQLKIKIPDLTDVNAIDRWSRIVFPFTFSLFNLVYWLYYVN
# Sequence of α1β3γ2 GABAA receptors (P18508 39-466 partner): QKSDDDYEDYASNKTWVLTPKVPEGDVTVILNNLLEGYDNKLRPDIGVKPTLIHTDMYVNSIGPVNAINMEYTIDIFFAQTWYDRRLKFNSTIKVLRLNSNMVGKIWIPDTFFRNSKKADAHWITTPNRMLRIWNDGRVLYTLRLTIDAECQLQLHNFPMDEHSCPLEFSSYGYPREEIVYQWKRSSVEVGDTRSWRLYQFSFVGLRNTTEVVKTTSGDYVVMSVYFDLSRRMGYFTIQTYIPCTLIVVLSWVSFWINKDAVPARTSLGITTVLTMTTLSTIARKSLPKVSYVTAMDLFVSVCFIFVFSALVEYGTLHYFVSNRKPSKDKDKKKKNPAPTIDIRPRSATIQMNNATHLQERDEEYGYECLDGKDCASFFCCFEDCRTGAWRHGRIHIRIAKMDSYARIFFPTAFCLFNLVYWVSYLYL
# Sequence of α6β3γ2 GABAA receptors (P30191 20-453): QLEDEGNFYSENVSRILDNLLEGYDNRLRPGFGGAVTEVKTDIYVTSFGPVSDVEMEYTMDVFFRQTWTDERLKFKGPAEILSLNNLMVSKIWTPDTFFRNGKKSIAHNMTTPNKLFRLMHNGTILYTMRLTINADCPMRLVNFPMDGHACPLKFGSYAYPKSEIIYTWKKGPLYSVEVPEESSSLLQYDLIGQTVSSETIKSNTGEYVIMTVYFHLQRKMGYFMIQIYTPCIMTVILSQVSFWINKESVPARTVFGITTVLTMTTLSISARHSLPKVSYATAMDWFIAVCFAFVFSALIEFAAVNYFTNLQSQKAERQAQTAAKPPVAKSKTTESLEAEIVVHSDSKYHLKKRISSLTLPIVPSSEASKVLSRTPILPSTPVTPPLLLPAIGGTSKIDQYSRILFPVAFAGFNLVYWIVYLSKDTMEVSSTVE
# Sequence of α6β3γ2 GABAA receptors (P63079 26-473): as the sequence (P63079 26-473) above
# Sequence of α6β3γ2 GABAA receptors (P18508 39-466 partner): as the sequence (P18508 39-466 partner) above
# Sequence of α1β3 receptors (P62813 28-455): as the sequence (P62813 28-455) above
# Sequence of α1β3 receptors (P63079 26-473): as the sequence (P63079 26-473) above
# Sequence of α5β3γ2 GABAA receptors (P19969 32-464 limits assumed): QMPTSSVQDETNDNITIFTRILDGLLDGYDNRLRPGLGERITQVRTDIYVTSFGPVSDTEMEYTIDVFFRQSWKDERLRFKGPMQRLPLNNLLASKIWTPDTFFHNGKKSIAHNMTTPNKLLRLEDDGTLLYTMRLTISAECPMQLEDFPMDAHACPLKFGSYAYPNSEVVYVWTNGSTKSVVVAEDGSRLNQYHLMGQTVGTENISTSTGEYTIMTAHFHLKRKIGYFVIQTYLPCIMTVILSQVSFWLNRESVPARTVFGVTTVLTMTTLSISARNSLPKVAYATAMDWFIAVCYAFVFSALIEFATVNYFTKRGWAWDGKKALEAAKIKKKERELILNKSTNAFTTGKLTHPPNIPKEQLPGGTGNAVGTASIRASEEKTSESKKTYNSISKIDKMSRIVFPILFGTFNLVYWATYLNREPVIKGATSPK
# Sequence of α5β3γ2 GABAA receptors (P63079 26-473): as the sequence (P63079 26-473) above
# Sequence of α5β3γ2 GABAA receptors (P18508 39-466 partner): as the sequence (P18508 39-466 partner) above
# Sequence of α6+/γ2− BZ site (P30191 20-453): as the sequence (P30191 20-453) above
# Sequence of α6+/γ2− BZ site (P18508 39-466): as the sequence (P18508 39-466 partner) above
smiles,measurement,setting,value
"COc1cccc(-n2nc3c4cc(Cl)ccc4[nH]cc-3c2=O)c1 [Compound 3, 8‐chloro‐2‐(3‐methoxyphenyl)‐2H,3H,5H‐pyrazolo[4,3‐c]quinolin‐3‐one]",EC50,α6β3γ2 GABAA receptors,3.1 µM
same,% modulation of GABA EC3–5 currents,"α6β3γ2 GABAA receptors; α6β3γ2, 10 μM compound concentration, control GABA EC3–5 = 100%",around 300%
same,type of modulation,α1β3γ2 GABAA receptors,null (silent) modulator
same,effect on positive GABA current modulation by compound 2 (1 μM),α1β3γ2 GABAA receptors; co-application of 10 and 30 μM,reduced the modulatory effect of compound 2
same,modulatory activity,[1],completely abolished
"COc1ccccc1-n1nc2c3cc(Cl)ccc3[nH]cc-2c1=O [Compound 4, 8‐chloro‐2‐(2‐methoxyphenyl)‐2H,3H,5H‐pyrazolo[4,3‐c]quinolin‐3‐one]",effect on modulation elicited by compound 3 (3 μM),"α6β3γ2 GABAA receptors; α6β3γ2, co-application up to 30 μM",unable to abolish the modulatory effect
same,modulatory activity,α5β3γ2 GABAA receptors,weak negative modulatory activity
same,solubility,[2],30 µM
same,positive allosteric modulation (PAM) activity,[3],abolished any positive allosteric modulation (PAM) activity
"Nc1cccc(-n2nc3c4cc(Cl)ccc4[nH]cc-3c2=O)c1 [Compound 8, 2‐(3‐aminophenyl)‐8‐chloro‐2H,3H,5H‐pyrazolo[4,3‐c]quinolin‐3‐one]","modulation of GABA EC3–5 currents in screening of compounds 5–9, in words",α6β3γ2 GABAA receptors; α6β3γ2,strongest modulation
"Cc1cccc(-n2nc3c4cc(Cl)ccc4[nH]cc-3c2=O)c1 [Compound 5, 8‐chloro‐2‐(3‐methylphenyl)‐2H,3H,5H‐pyrazolo‐[4,3‐c]quinolin‐3‐one]",% modulation of GABA EC3–5 currents,α6β3γ2 GABAA receptors; [6],more than 150%
same,"modulation of GABA EC3–5 currents in screening of compounds 5–9, in words",α6β3γ2 GABAA receptors; α6β3γ2,strongest modulation
same,% modulation of GABA EC3–5 currents,α1β3γ2 GABAA receptors,210.7 ± 17%
same,modulatory effects in α1β3γ2 and α1β3,α1β3 receptors,overlapping
CCOC(=O)c1ncn2c1CN(C)C(=O)c1cc(N=[N+]=[N-])ccc1-2 [[3H]Ro15-4513],Kd,α6+/γ2− BZ site,0.0014 ± 0.0001 µM
"O=C(O)c1cccc(-n2nc3c4cc(Cl)ccc4[nH]cc-3c2=O)c1 [Compound 9, 3‐(8‐chloro‐3‐oxo‐2H,3H,5H‐pyrazolo[4,3‐c]quinolin‐2‐yl)benzoic acid]",% modulation of GABA EC3–5 currents,α6β3γ2 GABAA receptors; [6],more than 150%
same,"modulation of GABA EC3–5 currents in screening of compounds 5–9, in words",α6β3γ2 GABAA receptors; α6β3γ2,strongest modulation
same,type of modulation,α1β3γ2 GABAA receptors,negative allosteric modulation
same,% modulation of GABA EC3–5 currents,α1β3γ2 GABAA receptors,17.9 ± 7.4%
same,modulatory effects in α1β3γ2 and α1β3,α1β3 receptors,overlapping
O=C1C2C=Nc3ccccc3C2=NN1c1ccccc1 (stereo not shown) [CGS8216],concentrations displacing [3H]‐flunitrazepam and [3H]‐diazepam binding,[4],subnanomolar
COc1ccc(-n2nc3c4ccc(OC)cc4[nH]cc-3c2=O)cc1 [PZ‐II‐029],"residual modulatory activity, % of control GABA currents",[5],roughly 200%
